Fh CTSL1 inh: blocks F. hepatica cathepsin L1 in PFM18AAP counter-screen. recombinant F. hepatica cathepsin L1, Z-Leu-Arg-MCA fluorescence. inhibition, % at 5.96 µM. hit rate 0.49% among 300,000. AID 1906;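 active = inhibition above the mean of all tested compounds plus 3 SD, set per screening campaign, cut at about 17% in these data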;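 note: 0% = plate median of test compound wells and 100% = 1 µM Z-Phe-Ala-diazomethylketone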
ATG4B inh: inhibitors of human ATG4B cysteine protease. ATG4B cleavage of LC3-PLA2, NBD-HPC fluorescence, 1 h. inhibition, % at 8.33 µM. hit rate 0.51% among 340,000. AID 504462; in the data active = inhibition above about 40%
Target sequence (Q9Y4P1 whole entry, looked up): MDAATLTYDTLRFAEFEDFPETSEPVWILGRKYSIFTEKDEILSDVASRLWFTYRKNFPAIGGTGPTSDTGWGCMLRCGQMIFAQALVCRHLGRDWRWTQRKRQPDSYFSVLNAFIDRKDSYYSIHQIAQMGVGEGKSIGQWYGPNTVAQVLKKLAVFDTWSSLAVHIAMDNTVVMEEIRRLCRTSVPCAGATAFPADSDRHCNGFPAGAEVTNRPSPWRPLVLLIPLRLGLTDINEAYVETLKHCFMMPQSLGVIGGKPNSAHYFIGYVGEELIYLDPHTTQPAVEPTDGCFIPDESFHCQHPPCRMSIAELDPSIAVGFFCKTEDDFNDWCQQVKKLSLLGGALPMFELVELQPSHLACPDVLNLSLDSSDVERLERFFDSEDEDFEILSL
Diaph act CS: activates diaphorase or chemically reduces, flagging diaphorase assay artifacts; Diaphorase/resazurin coupled assay, resorufin fluorescence, 16 min; active compounds read high; 1 = vehicle wells, 0 = NADH-free wells; activation factor at 20 µM; hit rate 0.005% among 190,000;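 active = diaphorase activity raised at least twofold by the compound at 20 µM; inactive = activation factor below 2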
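Material: purified diaphorase enzyme from Clostridium kluyveri / Medium: HEPES pH 7.4 buffer with MgCl2 and Tween 20 / Schedule: enzyme reaction of 16 min at room temperature / Measured by: resorufin fluorescence, excitation 544 nm, emission 590 nm / Evaluation: rise in resorufin formation, marking diaphorase activation or chemical reduction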
Diaph inh CS: diaphorase inhibition or chemical oxidation counter-screen; diaphorase resazurin-to-resorufin fluorescence, NADH, 16 min; bacterial (C. kluyveri) enzyme, not human; inhibition, % at 20 µM; hit rate 0.69% among 190,000; AID 1217;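 active = primary screen inhibition at 20 µM above a set limit, cut at about 50% in these data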;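 note: plate controls were DMSO with full reaction for no effect and wells lacking NADH for full effect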
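System: Bacterial diaphorase enzyme (C. kluyveri) | Incubation: 16-min room-temperature incubation before reading | Benchmarks: No-NADH positive control and DMSO neutral control | Measured by: Resorufin fluorescence 544/590 nm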
HKDC1 inh: inhibitors of human hexokinase HKDC1 | Q2TB90 | hit rate 0.16% among 340,000 | recombinant HKDC1, G6PDH/diaphorase resazurin coupled fluorescence | inhibition, % at 20 µM;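 active = inhibition above about 35% when tested at 20 µM, limit read from the data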;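 note: plate controls were DMSO wells with enzyme for no effect and DMSO wells lacking enzyme for full effect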
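Assay system – recombinant HKDC1 (HK5) hexokinase enzyme, produced in-house · Input – HKDC1 at 5 µg/mL · Reagent – glucose plus 1 mM ATP as hexokinase substrates · Timing – 90 min reaction incubation at room temperature, dark · Measured by – G6PDH/diaphorase-coupled fluorescence, 1 mM NADP, 100 µM resazurin, 525/613 nm · Benchmarks – DMSO-enzyme wells negative, buffer-substituted wells positive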
ATG4B conf: ATG4B (human) inhibition, single-dose confirmed. shares compounds with ATG4B inh. ATG4B protease fluorescent substrate cleavage assay. inhibition, % at 8.33 µM. hit rate 92% among 320. AID 504757; in the data active = inhibition above about 39%
PLA2 ctr: PLA2 (human) inhibition in ATG4B counter-screen. shares compounds with ATG4B inh. purified PLA2, NBD-C6-HPC fluorescence, 45 min. inhibition, % at 8.33 µM. hit rate 66% among 1,600. AID 588402; in the data active = inhibition above about 50%
Target sequence (P04054 whole entry, looked up): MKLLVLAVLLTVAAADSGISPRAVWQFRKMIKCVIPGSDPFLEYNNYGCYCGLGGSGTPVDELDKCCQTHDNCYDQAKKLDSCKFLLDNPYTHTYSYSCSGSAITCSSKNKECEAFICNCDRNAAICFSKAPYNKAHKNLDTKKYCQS
Numbers without * were called inactive; . = not tested or not shown. Most compounds without a hit are left out; they make up all but 1.4% or so of the library.

SMILES	Fh CTSL1 inh	ATG4B inh	Diaph act CS	Diaph inh CS	HKDC1 inh	PLA2 ctr	others
Cc1ccc(C)c(NC(=O)CCC(=O)N2CCOc3ccccc32)c1	-1	-5	.	.	-6	.
CCCCCCCCCCCCCCCCCCNc1ccn(C2OC(COP(=O)(O)OCC3OC(n4cc(F)c(=O)[nH]c4=O)CC3O)C(O)C2O)c(=O)n1 (stereo not given)	.	42*	.	.	-8	41	ATG4B conf=52*
Cc1cc(C=C2C(=O)c3ccccc3C2=O)c(C)n1-c1cccc(C(=O)O)c1	4	9	0.8	17	-2	.
CCC(=O)N1CCc2cc(S(=O)(=O)CCC(=O)Nc3cccc(C)n3)ccc21	-1	-7	1	0	-11	.
COc1cc([N+](=O)[O-])cc(/C=N/NC(=O)Cn2cncn2)c1O	2	-8	.	.	-7	.
CC1CCN(C2=C(NS(=O)(=O)c3ccccc3)C(=O)c3ccccc3C2=O)CC1	-3	46*	.	.	16	65*
Cc1nnc(Sc2cc(NCCO)c([N+](=O)[O-])c3nonc23)s1	.	-3	0.6	40	10	.
Cc1c(CCOC(=O)C23CC4(C)CC(C)(CC(C)(C4)C2)C3)sc[n+]1CC(=O)c1ccccc1	-1	47*	1.8	-79	-3	47	ATG4B conf=51*
CCC(=O)c1ccc(OCC(=O)Nc2ccccc2N2CCCCC2)cc1	-2	-8	.	.	-5	.
NC(=O)c1ccc(OCC(F)(F)C(F)(F)C(F)(F)C(F)(F)C(F)(F)C(F)F)cc1	1	91*	0.8	23	-3	92*
O=C(O)c1cccc2c1C(=O)c1ccccc1C2=O	2	-5	1	3	4	.
CCOC(=O)[C@@H]1[C@H]2COc3ccccc3[C@@H]2N2C(=O)N(c3ccc(OC)cc3)C(=O)[C@@]12C	-2	-8	.	.	0	.
CCN(Cc1ccc2c(c1)OCCO2)C(=O)CSc1nc(C)nc2sc(C)c(C)c12	.	47*	.	.	4	68*
CCn1c2ccccc2c2cc([N+](=O)[O-])ccc21	3	-3	0.9	15	-2	.
O=C(Oc1cncc(Cl)c1)c1sccc1Cl	1	98*	.	.	11	-12
Cc1cccc(N=C2NC(=O)/C(=C/C=C/c3ccco3)S2)c1C	3	83*	0.5	49	11	51*
N=C1SC(c2ccccc2)C(=O)N1c1ncc(Cc2ccccc2Cl)s1 (stereo not given)	1	79*	0.9	6	7	80*
O=C(O)c1cc(-c2ccc(-c3c(-c4ccc5c(c4)OCO5)noc3-c3ccsc3)cc2)nc2ccccc12	0	62*	.	.	4	34	ATG4B conf=18
O=C(NCc1c(Cl)cccc1Oc1ccccc1)c1ccccc1	3	47*	.	.	-2	57*
C/C(=N\NC(=O)c1ccco1)c1ccc(NC(=O)C(F)(F)F)cc1	.	-1	.	.	-3	.
Cc1cccc(C)c1-n1cccc1/C=C1/C(=N)N2C(=NC1=O)SN=C2S(C)(=O)=O	5	89*	0.9	10	2	90*
Cc1ccccc1C(=O)NC(=S)Nc1ccc(Cc2ccncc2)cc1	-1	46*	1	-2	1	49
O=C(/C=C/c1cccc(Cl)c1)NCCCN1CCOCC1	0	-3	.	.	-8	.
COC(=O)c1cccc(NC(=S)Nc2cccc(Cl)c2C)c1	-2	58*	1	4	-4	56*
O=C(c1ccc2c(=O)n(Cc3ccc4c(c3)OCO4)c(=S)[nH]c2c1)N1CCCCC1	5	55*	1	4	14	8
SMILES	Fh CTSL1 inh	ATG4B inh	Diaph act CS	Diaph inh CS	HKDC1 inh	PLA2 ctr	others
Oc1c(Br)cc(Br)cc1C=Nc1ccc2c(c1)OCCO2	-1	24	0.6	43	7	.
Cc1cc(C)c(Nc2cc(S(=O)(=O)O)c(N)c3c2C(=O)c2ccccc2C3=O)c(C)c1	4	49*	0.2	80*	13	72*
Cc1ccc2c(c1)/C(=N/OC(=O)c1ccc(F)cc1)CCS2	-8	10	1	1	3	.
Cc1noc(C)c1CSc1nc2[nH]ncc2c(=O)n1-c1ccccc1	2	-6	0.9	8	-8	.
Cc1cc(NS(=O)(=O)c2ccc(Nc3nc(-c4ccc(O)cc4)cs3)cc2)no1	-6	-8	0.9	12	-2	.
COC(=O)[C@]1(C)N[C@H](c2ccc(SC3CCCCC3)c(OC)c2)[C@@H]2C(=O)N(C)C(=O)[C@@H]21	-4	-4	.	.	-2	.
CCOC(=O)CSc1nc2c(sc(=S)n2Cc2ccco2)c(=O)n1-c1ccccc1	-3	0	0.8	24	-4	.
COc1ccccc1Nc1nn2c(=O)c3ccc(C(=O)N4CCCC(C)C4)cc3nc2s1 (stereo not given)	-3	46*	.	.	15	63*
O=C(Cn1cccc1C(=O)c1ccccc1)NCCc1ccccc1	3	3	.	.	-3	.
COc1cccc(CNC(=O)C2CCN(S(=O)(=O)c3ccc(Br)s3)CC2)c1	1	28	.	.	-1	.
O=C(CCCn1c(=S)[nH]c2cc3c(cc2c1=O)OCO3)N1CCN(c2ccc(F)cc2)CC1	1	56*	0.6	38	-2	48	ATG4B conf=59*
Cc1c(Cl)cccc1NC(=S)NCCC(C)C	4	64*	0.9	9	4	67*
CCCn1nc([N+](=O)[O-])c(C(C#N)c2nc3ccccc3s2)c(Cl)c1=O (stereo not given)	3	84*	0.7	34	14	85*
Cc1ccc(OCCNC(=O)CCc2ccccc2)cc1C	-3	10	.	.	-5	.
CC(C)CN1C(=O)NC2(CCCc3ccccc32)C1=O (stereo not given)	0	-7	.	.	-4	.
O=C(CN1C(=O)NC2(CCCC2)C1=O)OCc1c(F)cccc1Cl	2	-2	.	.	-3	.
CC(C)c1cccc(C(C)C)c1NC(=O)CN1C(=O)NC2(CCCC2)C1=O	7	2	.	.	-5	.
Clc1cccc(Cl)c1CNc1ccc(N2CCCC2)cc1	1	43*	0.2	76*	9	42	ATG4B conf=64*
CC1CCCCC1NC(=O)COC(=O)c1c2c(nc3ccccc13)/C(=C/c1ccco1)CC2 (stereo not given)	1	53*	0.6	38	3	45	ATG4B conf=75*
O=C(COC(=O)c1ccc([N+](=O)[O-])s1)Nc1ccc(F)cc1	.	0	.	.	0	.
Cc1ccc2c(c1)N(C(=O)CCC(=O)N1CCC(C(N)=O)CC1)CC(C)O2 (stereo not given)	1	-14	.	.	-1	.
COCCCNC1=C(Cl)C(=O)c2ccccc2C1=O	4	-6	.	.	-4	.
CCn1nc([N+](=O)[O-])c(C(C#N)c2nc3ccccc3n2C)c(Cl)c1=O (stereo not given)	-4	72*	0.8	20	-4	75*
CCCN(CC1CC1)C(=O)CSc1ncnc2sc(C)c(C)c12	0	53*	0.9	10	0	56*

Screening data as filed in PubChem BioAssay.
